The record followed here is ChEMBL document CHEMBL3352678, “Synthesis and acetylcholinesterase inhibitory activity of Mannich base derivatives flavokawain B” (Bioorg Med Chem Lett, 2014).

Each structure is given as a SMILES string.

Series [1] in a line: Octanol-buffer partition coefficient, log p of the compound at pH 7.4 for 24 hrs by shake flask method. Format: physicochemical. The method, boiled down: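 Partitioning between n-octanol and buffer at pH 7.4 by the classical shake-flask method. Compound in each phase quantified by reverse-phase HPLC. log P calculated from the phase distribution.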
In series [2] the target is T1, Acetylcholinesterase (Rattus norvegicus, UniProt P37136).
T1 sequence (P37136 whole entry): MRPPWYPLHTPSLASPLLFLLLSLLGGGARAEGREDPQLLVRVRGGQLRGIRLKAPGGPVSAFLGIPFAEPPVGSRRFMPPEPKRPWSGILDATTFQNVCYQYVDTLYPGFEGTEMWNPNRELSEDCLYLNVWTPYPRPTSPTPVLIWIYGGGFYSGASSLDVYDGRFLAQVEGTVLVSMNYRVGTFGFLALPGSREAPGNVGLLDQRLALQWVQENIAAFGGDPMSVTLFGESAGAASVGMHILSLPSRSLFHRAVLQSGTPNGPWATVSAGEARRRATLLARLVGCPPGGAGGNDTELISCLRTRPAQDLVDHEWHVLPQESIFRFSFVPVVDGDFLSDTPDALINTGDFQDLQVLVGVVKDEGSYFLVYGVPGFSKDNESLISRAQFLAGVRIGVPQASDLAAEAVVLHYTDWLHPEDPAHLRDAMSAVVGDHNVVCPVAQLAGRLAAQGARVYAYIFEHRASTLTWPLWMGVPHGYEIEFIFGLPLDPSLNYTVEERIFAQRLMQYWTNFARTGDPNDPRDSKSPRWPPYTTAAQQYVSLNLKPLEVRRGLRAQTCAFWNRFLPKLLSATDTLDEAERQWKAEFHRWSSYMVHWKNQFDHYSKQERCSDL
The series can be described thus: Inhibition of Sprague-Dawley rat brain AChE using acetylthiocholin iodide as substrate preincubated for 25 mins by Ellman's/UV-vis spectroscopy analysis. The method, boiled down: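 Modified Ellman's method. Inhibition ratio was calculated from absorbance of the AChE-catalysed reaction product. IC50 was taken as the concentration causing 50% loss of enzyme activity.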

For series [3], the target named is T1, Acetylcholinesterase. The series can be described thus: Inhibition of Sprague-Dawley rat brain AChE using acetylthiocholin iodide as substrate by Michaelis-Menten equation. The method, boiled down: (§1)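 Kinetic analysis: Km and vmax were determined at several inhibitor concentrations. Ki for the free enzyme came from a linear replot of slope against inhibitor concentration. Ki′ for the enzyme–substrate complex came from a linear replot of intercept against inhibitor concentration.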

Series [4] concerns the target T1, Acetylcholinesterase. The series can be described thus: Inhibition of Sprague-Dawley rat brain AChE by Michaelis-Menten equation. An outline of the steps: as §1

In series [1], `COc1cc(OC)c(C(=O)/C=C/c2ccccc2)c(O)c1CN(C)C` registered a logD at 24 h of 1.61. Also, the half-inhibitory concentration (IC50) in series [2] was determined as 18.8 µM.

Take `CCN(CC)Cc1c(OC)cc(OC)c(C(=O)/C=C/c2ccccc2)c1O`: in series [1], the logD at 24 h turned out to be 1.69. Further, the half-maximal inhibitory concentration (IC50) in series [2] is 15.1 µM.

In series [1], `CCCN(CCC)Cc1c(OC)cc(OC)c(C(=O)/C=C/c2ccccc2)c1O` came in with a log distribution coefficient (logD) at 24 h of 1.77. Half-maximal inhibition in series [2] (IC50) required 54.8 µM.

Compound `COc1cc(OC)c(C(=O)/C=C/c2ccccc2)c(O)c1CN1CCCC1` had a logD at 24 h in series [1] of 1.74. In addition, half-maximal inhibition in series [2] (IC50) required 16.1 µM.

Consider `COc1cc(OC)c(C(=O)/C=C/c2ccccc2)c(O)c1CN1CCCCC1`, for which the results for the Ki in series [3] and in series [4] were 4.58 µM and 2.75 µM, respectively. This compound also gave a logD at 24 h in series [1] of 1.75. Besides, the half-inhibitory concentration (IC50) in series [2] was 4.15 µM.

The compound `COc1cc(OC)c(C(=O)/C=C/c2ccccc2)c(O)c1CN1CCOCC1` gave a logD at 24 h in series [1] of 1.63. The compound further registered a half-inhibitory concentration (IC50) in series [2] of 265 µM.

In the case of `COc1cc(OC)c(C(=O)/C=C/c2ccccc2)c(O)c1CN1CCN(C)CC1`, in series [1], the logD at 24 h came to 1.58. This compound also displayed a half-maximal inhibitory concentration (IC50) in series [2] of 12.4 µM.
